This note sets out measurements from ChEMBL document CHEMBL4513216, “Probing the Open Global Health Chemical Diversity Library for Multistage-Active Starting Points for Next-Generation Antimalarials” (ACS Infect Dis, 2020).

The data set can be described thus: Toxicity liver stage against HepG2, at 10uM. More on the design: test concentration 10 uM, cell line HepG2-A16-CD81EGFP. The class given is cell-based. To be noted: human, HepG2-A16-CD81EGFP cells; read-out: INHIBITION
The method, boiled down:
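Uninfected HepG2-A16-CD81EGFP cells, 3 × 10^3 per well, 1536-well, plated on prespotted compound at 10 μM final, parasite-free screening media added to match infected plates; puromycin 10 μM positive, DMSO 0.5% negative; run in parallel with 48 h PbLuc assay at 37 °C, 5% CO2; viability by CellTiter-Glo luminescence, normalized to controls.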
In the case of `Cc1ccccc1C(=O)NC(C)CN1CCOC1=O` (stereo unspecified), the cytotoxicity at 10 µM stood at 4.33%.
On to `COc1ccccc1C1SCC(=O)Nc2c1c(=O)[nH]n2C1CCOCC1` (stereo unspecified), for which the cytotoxicity at 10 µM is -5.43%.
The figure for `O=C(CSc1nc2c(cnn2CCO)c(=O)[nH]1)NC1CCCCC1` is -8.07%; for `O=C(Nc1nc2c(s1)CN(S(=O)(=O)C1CC1)CC2)c1ccccn1` it is -5.46%.
Turning to `COCCNC(=O)c1ccnn1-c1ccc2ccccn12`, the cytotoxicity at 10 µM came out at 8.28%.
Take `COc1cccc(-c2cnc3n2CCC32CCN(S(C)(=O)=O)CC2)c1`: the cytotoxicity at 10 µM is -2.2%.
The figure for `O=C(C1CC(F)(F)C1)N1CC[C@H]2OCC[C@@]2(COCC2CC2)C1` is -3.09%; for `Cc1ccccc1C(=O)N1C[C@@H]2C[C@@H](C)O[C@@H]2C1` it is 0.995%.
`Cn1cc(CN2CCCn3cnc(COCc4ccco4)c3C2)cn1`: the cytotoxicity at 10 µM amounted to 7.61%.
For `Cc1cc(NC(=O)CC2(Cn3cnnn3)CCCCC2)nn1C`, the cytotoxicity at 10 µM worked out at 10.4%.
Consider `Cc1cc(C)cc(OCn2ccc(C(=O)O)n2)c1`, for which the cytotoxicity at 10 µM amounted to 6.06%.
For the compound `O=C(c1n[nH]cc1Cl)N1CCOCC1`, the cytotoxicity at 10 µM stood at 9.02%.
Consider `CCn1nc(C)c2nc(C)nc(NCCCn3cccn3)c21`, for which the cytotoxicity at 10 µM stood at 2.38%.
Regarding `CC(CN(C)C)Nc1nc(O)cc(Cc2ccccc2F)n1` (stereo unspecified), the cytotoxicity at 10 µM stood at 13.2%.
In the case of `O[C@@H]1C[C@H]2CN(Cc3ccsc3)[C@@H](Cc3ccccc3)CN2C1`, the cytotoxicity at 10 µM is -2.13%.
As to `CCC1c2ccc(C)n2CCN1C(=O)Cn1cnc2sc(C)cc2c1=O` (stereo unspecified), the cytotoxicity at 10 µM came out at 6.09%.
For `CC(=O)N1CCC(C(=O)c2cc(C)cnc2N)CC1`, the cytotoxicity at 10 µM is -0.0531%.
As to `O=C(c1ccc(Cl)cc1)N1CC2(CCNC2)OCc2ccccc21` (stereo unspecified), the cytotoxicity at 10 µM was determined as 9.9%.
The figure for `O=S(=O)(NCCCn1cccn1)c1ccc2c(c1)CCC2` is -4.59%.
Then `CN(Cc1ccco1)C(=O)CN1C(=O)c2cc(Cl)c(Cl)cc2C1=O`, with 1.11%; and `COCc1noc(Cn2c(C3CC3)nc3ccccc32)n1`, with 13.2%; and `COc1ccc(C(C)NCc2nnc(C)s2)cc1F` (stereo unspecified), with -19.8%.
As to `COC(=O)C1CN(Cc2ccc(-c3ccncc3)cc2F)C[C@@H](C)O1` (stereo partly specified), the cytotoxicity at 10 µM stood at 1.63%.
`CCc1nsc(N2CCCN(CC(=O)N(C)C3CC3)CC2)n1`: the cytotoxicity at 10 µM was -9.43%.
For `CCc1ccc(C(COC)NC(=O)c2ccc(C(N)=O)cc2)o1` (stereo unspecified), the cytotoxicity at 10 µM was -2.65%.
In the case of `CC(C)c1nccn1C1CCCN(C(=O)c2ccc(=O)n(C)n2)C1` (stereo unspecified), the cytotoxicity at 10 µM was determined as 7.8%.
The figure for `COC(=O)N1CCN(Cc2ccccc2C(C)(C)C#N)CC1` is -3.53%; for `CN(Cc1nnc(C2CC2)n1C)C1CCN(CCS(C)(=O)=O)C1` (stereo unspecified) it is 0.918%.
For the compound `Cc1cc(C(=O)N2CCCN(Cc3cnn(C(C)C)c3)CC2)no1`, the cytotoxicity at 10 µM worked out at 0.243%.
Take `Cc1cnn(-c2cccc(N3CCCCC3)n2)c1`: the cytotoxicity at 10 µM was found to be 0.247%.
As for `CSc1ccc(NC(=O)Cc2cccc(O)c2)nc1`, the cytotoxicity at 10 µM is -4.3%.
As to `CN(C(=O)c1ccco1)C1CCC(NC(=O)OC(C)(C)C)CC1` (stereo unspecified), the cytotoxicity at 10 µM was determined as 8.12%.
The figure for `CN1CCN(c2ccccc2NC(=O)NCC[S+](C)[O-])CC1` (stereo unspecified) is -2.41%; for `Cc1cccc2c1NC(c1cnc(C3CCC3)s1)NC2=O` (stereo unspecified) it is 5.11%; for `COCCOCCCNC(=O)c1cc(Cl)cc2cccnc12` it is 32.6%.
With `Cc1cccc2c(CCNS(=O)(=O)C3CCOC3)c[nH]c12` (stereo unspecified), the cytotoxicity at 10 µM was determined as 12.7%.
For the compound `Fc1cccc(CCN(c2ccc3nnnn3n2)C2CC2)c1`, the cytotoxicity at 10 µM stood at 4.21%.
Consider `Cc1cc(CN2CCCC(C)(CO)C2)ccc1F` (stereo unspecified), for which the cytotoxicity at 10 µM is -20.4%.
On to `COc1cc(N2CC[C@@H]3OCCN(C)[C@H]3CC2)ncn1`, for which the cytotoxicity at 10 µM is -96.6%.
The figure for `O=C(c1ccoc1)N1CCO[C@@H]2CNC[C@@H]21` is -99.9%; for `O=C(c1ccno1)N1CC[C@@H]2CN(C3CCOCC3)CCO[C@@H]2C1` it is -102%; for `O=C(Cc1ccsc1)N1C[C@@H]2COC[C@]2(COc2cccnc2)C1` it is -99.3%.
Regarding `CC(C)N(C)Cc1cnc2n1CCN(C(=O)c1cccs1)C2`, the cytotoxicity at 10 µM is -74.2%.
Then `O=C(NCc1ccccc1)N1CCn2c(Cn3cccn3)cnc2C1`, with -71%.
As to `CN(C)C(=O)N1CCC2(CC1)C(c1cnn(C)c1)CC(=O)N2C` (stereo unspecified), the cytotoxicity at 10 µM was -78.2%.
With `Cc1occc1C(=O)N1CCn2c(COCC3CC3)cnc2C1C` (stereo unspecified), the cytotoxicity at 10 µM is 7.02%.
In the case of `CC1c2ncc(COCC3CC3)n2CCN1C(=O)c1ccnn1C` (stereo unspecified), the cytotoxicity at 10 µM came out at 4.68%.
Regarding `Cn1cc(-c2nnn3c2COC(CNCc2ccncc2)C3)cn1` (stereo unspecified), the cytotoxicity at 10 µM is 0.887%.
Turning to `Cc1nc(CN(C)CC2CCCN(CCc3ccc(Cl)cc3)C2)n(C)n1` (stereo unspecified), the cytotoxicity at 10 µM is 4.44%.
The figure for `O=C1N(CCCc2ccccc2)CCCC1(O)CNCC1CCCCC1` (stereo unspecified) is -0.106%; for `CN(C)C(=O)c1ccc(C2CCCN2C(=O)c2ccccc2N(C)C)s1` (stereo unspecified) it is 18.5%.
The figure for `Cc1cccc(C(=O)N2CCCCC2c2nc3cc(F)ccc3[nH]2)n1` (stereo unspecified) is -1.99%; for `CCc1cnc(NCc2nc(COC)no2)nc1` it is 7.36%.
Then `Cc1nccc(N[C@H]2CN(CCS(C)(=O)=O)C[C@@H]2C2CC2)n1`, with 0.34%; and `COCCn1cnnc1Cn1ccnc1-c1ccsc1`, with 8.61%; and `Cc1noc(C)c1-c1n[nH]c2c1CN(S(=O)(=O)c1ccsc1)CC2`, with 5.6%.
Turning to `Cc1cc(C(=O)N2CCC(CCn3cccn3)CC2)c(C)o1`, the cytotoxicity at 10 µM was -5.27%.
Take `CC(C)[C@@H]1CN(C(=O)C2(c3ccccc3)CCN(C)CC2)C[C@H]1N(C)C`: the cytotoxicity at 10 µM was -32%.
Then `Cc1ccc(C2(CN3CCN(c4ncccn4)CC3)CCNCC2)nc1`, with -10.1%; and `Cc1cc2nc(C(C)C)cc(NCCc3cccn3C)n2n1`, with 0.407%; and `CCOCC(C)(C)NC(=O)Nc1cc(F)ccc1OC`, with -3.12%.
The figure for `CCn1c(N)nc2cc(C(=O)NCCc3ccccc3F)cnc21` is -1.83%; for `O[C@@H]1CN(c2nc3ccccc3o2)CC[C@H]1c1ccc2c(c1)OCO2` it is 5.36%; for `Cc1cc(C(=O)N2CCC(n3cc(CO)nn3)CC2)ccc1F` it is -4.73%.
The figure for `Cc1ccsc1C(=O)NCc1ccnc(OCC(F)(F)F)c1` is -6.19%; for `Cc1cnn(CC2CCCCN2C(=O)c2ccc3[nH]c(=O)[nH]c3c2)c1` (stereo unspecified) it is 5.8%.
As for `CC(O)CNC(=O)NCc1ccc(N2CCNC(=O)C2)cc1` (stereo unspecified), the cytotoxicity at 10 µM is -7.23%.
The figure for `O=C(NCc1cc[nH]n1)N1CCN(c2ccccc2Cl)CC1` is -2.82%.
With `COc1ccc(C(=O)N(Cc2cnn(C)c2)C(C)C)cc1Br`, the cytotoxicity at 10 µM was -9.02%.
For `CCC(CNC(=O)Nc1cnn(CC)c1)N1CCCC1` (stereo unspecified), the cytotoxicity at 10 µM is -1.47%.
Consider `CN1CCOC(CNCCc2ccccn2)C1` (stereo unspecified), for which the cytotoxicity at 10 µM is -4.77%.
`Cc1nc(C)n(CC2CCCN2Cc2nc3ccccc3nc2C)n1` (stereo unspecified): the cytotoxicity at 10 µM turned out to be 6.21%.
As for `Cc1ccc(-c2nc(CN3CCC(C(=O)N(C)C)CC3)cs2)o1`, the cytotoxicity at 10 µM was 1.32%.
`CC(C)N1CCC(CNCc2c[nH]nc2C(C)(C)C)C1` (stereo unspecified): the cytotoxicity at 10 µM is -2.16%.
Consider `O=C(c1cnc(C2CC2)s1)N1CCCC(n2cccn2)C1` (stereo unspecified), for which the cytotoxicity at 10 µM is -13.9%.
As to `CCc1nc(CNC(C)Cn2cccn2)cs1` (stereo unspecified), the cytotoxicity at 10 µM was -4.67%.
Then `CC(=O)Nc1nc(CN2CCCC2Cn2cc(C)cn2)cs1` (stereo unspecified), with 3.22%.
For `CC(C)C(=O)N1CCC2(CC1)NC(=O)c1ccccc12`, the cytotoxicity at 10 µM is -0.787%.
Take `CC(C)N(C(=O)Cn1c(-c2ccco2)cc2cccnc21)C(C)C`: the cytotoxicity at 10 µM is -4.32%.
Take `CC(C)CNC(=O)N1CCC2(CC1)OC(C(N)=O)Cn1ccnc12` (stereo unspecified): the cytotoxicity at 10 µM is -103%.
As to `CO[C@@H]1CCN(S(=O)(=O)c2cn(C)cn2)[C@H]1Cc1ccncc1`, the cytotoxicity at 10 µM came out at 4.05%.
Regarding `CCCC(N)CNS(=O)(=O)Cc1cccc(C#N)c1` (stereo unspecified), the cytotoxicity at 10 µM came to 6.13%.
For `O=C([C@H]1CN(Cc2ccoc2)C[C@H]2OCC[C@@H]12)N1CCCCO1`, the cytotoxicity at 10 µM came to 7.86%.
Then `COc1ccc([C@@H]2CN(Cc3ccncc3)C[C@H]2c2cc[nH]n2)cc1`, with -4.96%; and `Cc1ccc(CN2CCOC3(CCN(C(=O)C4CCOC4)CC3)C2)cc1` (stereo unspecified), with 0.933%.
As for `CN(C)C(=O)NC1COC2(CCN(Cc3ccc(Cl)c(F)c3)CC2)C1` (stereo unspecified), the cytotoxicity at 10 µM is -76.4%.
As to `CC(C)C(=O)N1CCc2onc(C(=O)NCCN(C)C)c2C1`, the cytotoxicity at 10 µM turned out to be 5.56%.
Regarding `CN(C)C(=O)COCc1nnc2n1CCN(Cc1ccsc1)C2`, the cytotoxicity at 10 µM amounted to 7.16%.
Then `COCCNC(=O)[C@@]12CCO[C@@H]1CCN(Cc1c(C)noc1C)C2`, with -2.45%; and `Cc1ccc(C(=O)N2CCn3c(COCC4CC4)cnc3C2C)nc1` (stereo unspecified), with 3.58%; and `CN(C)C(=O)[C@@H]1CC[C@@H]2[C@@H](CCN2Cc2ccccn2)O1`, with -3.55%.
`CN(Cc1cccs1)C1CCC[C@@H]2CN(C(N)=O)C[C@H]12` (stereo partly specified): the cytotoxicity at 10 µM stood at 18.6%.
For `O=C(Cc1cccc(F)c1)N1CCN2C[C@H](Oc3cncnc3)C[C@H]2C1`, the cytotoxicity at 10 µM came to 6.1%.
As to `CSc1ccc(C(=O)N2C[C@@H]3CC[C@H]2CN(Cc2ccccc2)C3)cc1`, the cytotoxicity at 10 µM is -5.49%.
As to `O=C(CC1[C@H]2CN(C(=O)Cc3ccccn3)C[C@@H]12)Nc1cccnc1` (stereo partly specified), the cytotoxicity at 10 µM amounted to 10.1%.
For the compound `C=c1nc(NC)sc1=C1NC(c2c(C)ncc3c2CCNC3)=NO1`, the cytotoxicity at 10 µM worked out at 1.67%.
